pIC50: −log10 of the molar value. Entries after “also recorded” stand apart in the source; their conditions may differ.
Tests used:
Assay type in all cases: cell-based
human HEp2 cells [1] = assay: Time-dependent cellular uptake; details: for Cellular uptake at 24 h: 10 μM compound; for Cellular uptake (in words): 0-24 h
Procedure, shortened: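 HEp2 cells, cultured and plated as for cytotoxicity, were exposed to 10 μM test compound for 0, 1, 2, 4, 8 and 24 h. Cells were PBS-washed and lysed in 0.25% Triton X-100/PBS, and fluorescence was read at 485/590 nm against a compound standard curve (0.3125–10 μM). Cell number was measured by CyQuant against a 10⁴–10⁵ cell standard curve. Uptake was expressed as nM compound per cell.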

human HEp2 cells [2] = assay: Phototoxicity; details: for pIC50: read-out: Phototoxicity IC50, 1.5 J/cm^2 light dose, up to 100 μM
Procedure, shortened: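 HEp2 cells were grown in 50:50 DMEM:AMEM with 5% FBS and 1% penicillin/streptomycin, plated at 7500 cells/well and grown 48 h. Cells were loaded 24 h with test compound at 0–100 μM (from 32 mM DMSO stock), washed with PBS and given fresh medium. They were irradiated 20 min with a 600 W water-filtered halogen lamp (~1.5 J/cm²) and incubated 24 h. Viability was read with 20% CellTiter Blue (4 h, 570/615 nm), normalized to untreated (100%) and 0.2% saponin (0%).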

human HEp2 cells [3] = assay: Dark cytotoxicity; details: read-out: Dark toxicity IC50, in the dark, up to 200 μM, incubated overnight
Procedure, shortened: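 HEp2 cells kept in 50:50 DMEM:AMEM with 5% FBS and 1% penicillin/streptomycin, seeded at 7500 per well and grown 48 h. Dosed at 0, 6.25, 12.5, 25, 50, 100 and 200 μM final, diluted from DMSO stock, overnight at 37°C, 5% CO₂. Washed with PBS, then 20% CellTiter Blue medium for 4 h, read at 570/615 nm. Untreated set to 100%, 0.2% saponin to 0%.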

Row | Compound | Cellular uptake at 24 h (human HEp2 cells [1]) | Cellular uptake (in words) (human HEp2 cells [1]; 10 μM) | Phototoxicity (in words) (human HEp2 cells [2]; light irradiation 1.5 J/cm^2, up to 100 μM) | pIC50 (human HEp2 cells [2]) | pIC50 (human HEp2 cells [3]) | Time at which uptake plateau was reached (human HEp2 cells [1]; 10 μM)
1 | 2,3,5,6,8-Pentaphenyl-BODIPY [BODIPY 4] | 0.058±0.028 nM/cell | very low uptake; also recorded: accumulated the least | slight phototoxicity | < 4.00 | < 3.70 | 
2 | 3,5,8-Triphenyl-2,6-dichloro-BODIPY [BODIPY 2] | 1.2±0.10 nM/cell | taken-up faster and more efficiently at all times investigated; also recorded: accumulated the most within cells after 24 hours |  | < 4.00 | < 3.70 | 
3 | 3,5,8-Triphenyl-2,6-dithienyl-BODIPY [BODIPY 3] | 0.14±0.01 nM/cell | very low uptake |  | < 4.00 | < 3.70 | 
4 | 8-(4-Benzyloxycarbonylphenyl)-3,5-di(4-methoxyphenyl)-2,6-dichloro-BODIPY [BODIPY 6a] | 0.14±0.01 nM/cell |  |  | < 4.00 | < 3.70 | 
5 | 8-(4-Cyanophenyl)-3,5-di(4-methoxyphenyl)-2,6-dithienyl-BODIPY [BODIPY 7] | 0.12±0.01 nM/cell |  |  | < 4.00 | < 3.70 | 
6 | COc1ccc(C2=[N+]3C(=C(c4ccc(C#N)cc4)c4cc(Cl)c(-c5ccc(OC)cc5)n4[B-]3(F)F)C=C2Cl)cc1 [BODIPY 6b, 8-(4-Cyanophenyl)-3,5-di(4-methoxyphenyl)-2,6-dichloro-BODIPY] | 0.51±0.01 nM/cell | higher cellular uptake; also recorded: highest cellular uptake |  | < 4.00 | < 3.70 | 
7 | COc1ccc(C2=CC3=C(c4ccc(C#N)cc4)c4cc(-c5ccc(C#N)cc5)c(-c5ccc(OC)cc5)n4[B-](F)(F)[N+]3=C2c2ccc(OC)cc2)cc1 [BODIPY 8, 8-(4-Cyanophenyl)-3,5-di(4-methoxyphenyl)-2-(4-methoxyphenyl)-6-(4-cyanophenyl)-BODIPY] | 0.79±0.13 nM/cell | higher cellular uptake; also recorded: highest cellular uptake |  | < 4.00 | < 3.70 | 8 h
